Test results published in ChEMBL document CHEMBL1138348, “A p-[18F]fluoroethoxyphenyl bicyclic nucleoside analogue as a potential positron emission tomography imaging agent for varicella-zoster virus thymidine kinase gene expression” (J Med Chem, 2007).
Each block holds one compound with its values, some of them ahead of it.

Assays:
[1] = biological target: T1, Thymidine kinase, cytosolic (Homo sapiens, UniProt P04183); assay: Inhibition of human cytosolic thymidine kinase 1
T1 sequence (P04183 whole entry): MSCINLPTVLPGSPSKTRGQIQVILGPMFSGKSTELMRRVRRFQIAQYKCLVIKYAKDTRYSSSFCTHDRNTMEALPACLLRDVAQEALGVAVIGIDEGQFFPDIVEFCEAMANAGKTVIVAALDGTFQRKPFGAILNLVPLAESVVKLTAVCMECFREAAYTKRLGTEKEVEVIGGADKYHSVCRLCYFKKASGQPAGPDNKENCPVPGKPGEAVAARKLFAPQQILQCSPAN
In short: (§1)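 Purified recombinant VZV TK (7.75 ng), HSV-1 TK (226 ng) or human cytosolic TK-1 (455 ng) in 50 mM Tris-HCl pH 8.0, 2.5 mM MgCl2, 10 mM DTT, 2.5 mM ATP, 1 mg/mL BSA, 10 mM NaF, with 1 µM final [CH3-3H]dThd substrate. Incubated 30 min at 37 °C with varied compound concentrations; the reaction was linear over this time. Product bound on DE-81 filters, washed, and counted by liquid scintillation. Result reported as IC50.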

[2] = Inhibition of Varicella zoster virus thymidine kinase; parameters: species or system Human alphaherpesvirus 3; in short: as §1
[3] = Inhibition of HSV1 thymidine kinase; parameters: species or system Human alphaherpesvirus 1; in short: as §1
Stomach [4] = assay: Biodistribution in NMRI mouse stomach assessed as radioactivity after 60 mins; type: ADME, organism-based; conditions: in vivo, 1 h
In short: (§2)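 Male NMRI mice (37–43 g) given 0.1 mL HPLC-purified tracer (diluted in water for injection, EtOH <5%; 37 MBq/mL for 11C tracer, 3.7 MBq/mL for 18F tracer) via tail vein under ketamine/xylazine ip anaesthesia. Decapitation at 2 or 60 min, n=3 per time point. Organs dissected, weighed, gamma counted. Results given as %ID (cpm organ/total cpm recovered) or SUV. Blood mass taken as 7% of body mass. Mean ± SD.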

Stomach [5] = assay: Biodistribution in NMRI mouse stomach assessed as radioactivity after 2 mins; type: ADME, organism-based; conditions: in vivo; in short: as §2
Mus musculus [6] = organism: Mus musculus; assay: Biodistribution in NMRI mouse carcass assessed as radioactivity after 60 mins; type: ADME, organism-based; conditions: in vivo, 1 h; in short: as §2
Mus musculus [7] = organism: Mus musculus; assay: Biodistribution in NMRI mouse spleen + pancreas assessed as radioactivity after 2 mins; type: ADME, organism-based; conditions: in vivo; in short: as §2
Heart [8] = assay: Biodistribution in NMRI mouse heart assessed as radioactivity after 2 mins; type: ADME, organism-based; conditions: in vivo; in short: as §2
Brain [9] = assay: Biodistribution in NMRI mouse brain assessed as radioactivity after 2 mins; type: ADME, organism-based; conditions: in vivo; in short: as §2
[10] = Partition coefficient, log P in 1-octanol and phosphate buffer at pH 7.4; type: physicochemical; conditions: 1-octanol/phosphate buffer
In short: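 HPLC-isolated tracer (about 550 kBq 11C or 185 kBq 18F) partitioned between 1-octanol and 0.025 M phosphate buffer pH 7.4 (2 mL each). Vortexed 2 min at room temperature, centrifuged 1837 g for 5 min. Aliquots of both phases weighed and gamma counted. P calculated as the cpm/mL ratio after density correction; n=6.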

Mus musculus [11] = organism: Mus musculus; assay: Biodistribution in NMRI mouse urine assessed as radioactivity after 2 mins; type: ADME, organism-based; conditions: in vivo; in short: as §2
Mus musculus [12] = organism: Mus musculus; assay: Biodistribution in NMRI mouse urine assessed as radioactivity after 60 mins; type: ADME, organism-based; conditions: in vivo, 1 h; in short: as §2
Liver [13] = assay: Biodistribution in NMRI mouse liver assessed as radioactivity after 60 mins; type: ADME, organism-based; conditions: in vivo, 1 h; in short: as §2
Mus musculus [14] = organism: Mus musculus; assay: Biodistribution in NMRI mouse carcass assessed as radioactivity after 2 mins; type: ADME, organism-based; conditions: in vivo; in short: as §2
Heart [15] = assay: Biodistribution in NMRI mouse heart assessed as radioactivity after 60 mins; type: ADME, organism-based; conditions: in vivo, 1 h; in short: as §2
Liver [16] = assay: Biodistribution in NMRI mouse liver assessed as radioactivity after 2 mins; type: ADME, organism-based; conditions: in vivo; in short: as §2
[17] = Drug uptake in LV-VZVTK-IP transduced 293T cells assessed as radioactivity at 1.1 MBq after 0.5 hrs; type: ADME, cell-based; conditions: human, hek-293t
In short: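 293T cells stably transduced with lentivirus carrying VZV-tk-IRES-pac (kept in 1 µg/mL puromycin), alongside untransduced control 293T cells. Plated in triplicate at 200 000 cells/well. After 24 h, fresh medium with HPLC-purified tracer added: 1.1 MBq (11C tracer, 0.5 h) or 185 kBq (18F tracer, 3 h), 37 °C. Cells washed with ice-cold PBS and lysed. Gamma counting. Uptake given as % of total radioactivity per mg protein (Bio-Rad assay).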

Mus musculus [18] = organism: Mus musculus; assay: Biodistribution in NMRI mouse spleen + pancreas assessed as radioactivity after 60 mins; type: ADME, organism-based; conditions: in vivo, 1 h; in short: as §2
Lung [19] = assay: Biodistribution in NMRI mouse lungs assessed as radioactivity after 60 mins; type: ADME, organism-based; conditions: in vivo, 1 h; in short: as §2
Intestine [20] = assay: Biodistribution in NMRI mouse intestine assessed as radioactivity after 2 mins; type: ADME, organism-based; conditions: in vivo; in short: as §2
Blood [21] = assay: Biodistribution in NMRI mouse blood assessed as radioactivity after 60 mins; type: ADME, organism-based; conditions: in vivo, 1 h; in short: as §2
Kidney [22] = assay: Biodistribution in NMRI mouse kidney assessed as radioactivity after 60 mins; type: ADME, organism-based; conditions: in vivo, 1 h; in short: as §2
Brain [23] = assay: Biodistribution in NMRI mouse brain assessed as radioactivity after 60 mins; type: ADME, organism-based; conditions: in vivo, 1 h; in short: as §2
Lung [24] = assay: Biodistribution in NMRI mouse lungs assessed as radioactivity after 2 mins; type: ADME, organism-based; conditions: in vivo; in short: as §2
Blood [25] = assay: Biodistribution in NMRI mouse blood assessed as radioactivity after 2 mins; type: ADME, organism-based; conditions: in vivo; in short: as §2
Kidney [26] = assay: Biodistribution in NMRI mouse kidney assessed as radioactivity after 2 mins; type: ADME, organism-based; conditions: in vivo; in short: as §2
Intestine [27] = assay: Biodistribution in NMRI mouse intestine assessed as radioactivity after 60 mins; type: ADME, organism-based; conditions: in vivo, 1 h; in short: as §2

IC50 [1]: > 500 µM
IC50 [2]: > 500 µM
IC50 [3]: > 500 µM
Compound: O=c1nc2oc(-c3cccc(OCCCCCCF)c3)cc2cn1[C@H]1C[C@H](O)[C@@H](CO)O1

Drug uptake (Stomach [4]): 1 %ID
Drug uptake (Stomach [5]): 1.2 %ID
Drug uptake (Mus musculus [6]): 5.8 %ID
Drug uptake (Mus musculus [7]): 1.5 %ID
Drug uptake (Heart [8]): 0.5 %ID
Drug uptake (Brain [9]): 0 %ID
logD [10]: 1.3
Drug uptake (Mus musculus [11]): 1.4 %ID
Drug uptake (Mus musculus [12]): 34.3 %ID
Drug uptake (Liver [13]): 9.9 %ID
Drug uptake (Mus musculus [14]): 29.5 %ID
Drug uptake (Heart [15]): 0 %ID
Drug uptake (Liver [16]): 20.3 %ID
Drug uptake [17]: 28.8 %ID
Drug uptake (Mus musculus [18]): 0.4 %ID
Drug uptake (Lung [19]): 0.1 %ID
Drug uptake (Intestine [20]): 16.8 %ID
Drug uptake (Blood [21]): 0.6 %ID
Drug uptake (Kidney [22]): 1.4 %ID
Drug uptake (Brain [23]): 0 %ID
Drug uptake (Lung [24]): 1.2 %ID
Drug uptake (Blood [25]): 7.1 %ID
Drug uptake (Kidney [26]): 22.9 %ID
Drug uptake (Intestine [27]): 46.7 %ID
Compound: [11CH3]Oc1ccc(-c2cc3cn([C@H]4C[C@H](O)[C@@H](CO)O4)c(=O)nc3o2)cc1
